The subject of data set [1] is MCP-1. Put plainly: MCP-1 release. As to conditions: LPS-induced BV2 cells, pretreatment, concentration-dependent manner (Fig. 4 and 5). It counts as cell-based.
Data set [2] concerns LPS-induced RAW264.7 cells. As to conditions: cited from earlier work.
Data set [3] has as its system IL-6. Briefly: IL-6 release. It counts as cell-based. The settings on record: LPS-induced BV2 cells, pretreatment, concentration-dependent manner (Fig. 4 and 5).
The test system of data set [4] is BV2 microglial cells. Put plainly: Cytotoxicity. The settings on record: 24 hours, MTT, mean ± SD (n = 3). It counts as cell-based. Summed up:
(§1)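 Mouse BV2 microglia in DMEM with 10% FBS and 1% penicillin–streptomycin, 37 °C, 5% CO2. Seeded at 2 × 10^4 cells/well for 24 h, then exposed to test compound (0, 5, 10, 20, 40, 80 μM) for 24 h. MTT at 500 μg mL−1 for 3 h, formazan dissolved in DMSO, A570. Mean ± SD (n = 3); one-way ANOVA with Dunnett versus vehicle.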

In data set [5] the test system is TNF-α. Put plainly: TNF-α release. It counts as cell-based. As to conditions: LPS-induced BV2 cells, pretreatment, concentration-dependent manner (Fig. 4 and 5).
Data set [6] in a line: Cytotoxicity. It counts as cell-based. The settings on record: mouse, BV2 microglial cells. Summed up:
as §1

The test system of data set [7] is NF-κB (p65). Put plainly: Western blot of LPS-induced NF-κB. It counts as cell-based. As to conditions: pretreated 1 hour with the highest safety dose, LPS for 1 hour (Fig. 6). Summed up:
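BV2 cells (2 × 10^6 per 6 cm dish) got the highest non-cytotoxic test-compound concentration for 1 h, then LPS for 1 h. Lysates were centrifuged (4 °C, 12 000 rpm, 10 min), Bradford-quantified, 40 μg run on 10% SDS–PAGE and semi-dry blotted to nitrocellulose. P-p65, p65 (1:1000) and β-actin (1:2000) were detected by HRP anti-rabbit and ECL, then densitometry; one-way ANOVA/Bonferroni versus LPS.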
(In general: Immunoblotting shows a protein as a band on a membrane.)

Regarding coelonin [Compound 6], the “Effect on release of MCP-1” value in data set [1] was “significantly reduced”. Also, in data set [2], the Anti-inflammatory activity result was “anti-inflammatory activity”. The “Effect on release of IL-6” value in data set [3] is “significantly reduced”. Also, the “Percentage viability (%)” value worked out at 106.33 ± 4.65% in data set [4] (5 μM); 108.08 ± 5.54% in data set [4] (10 μM); 105.55 ± 7.76% in data set [4] (20 μM); 76.69 ± 2.86 % in data set [4] (40 μM); 44.78 ± 13.23 % in data set [4] (80 μM). Also, the “Effect on release of TNF-α” value in data set [5] is recorded as “significantly reduced”.
Consider `O=C(O)c1ccc(CO)cc1` [Compound 15, 4-hydroxymethyl benzoic acid], for which, in data set [6], the viability (commonly a read-out of living cells in per cent, often relative to untreated cells) at 24 h, 5 µM came out at 103 ± 1.97%; the viability at 24 h, 10 µM amounted to 105 ± 3.91%; the viability at 24 h, 20 µM was determined as 111 ± 2.26%; the viability at 24 h, 40 µM was 108 ± 2.12%. The viability at 24 h, 80 µM in data set [6] was 104 ± 3.05%.
`COc1cc2c(ccc3cc(OC)c(O)c(OC)c32)cc1O` [Compound 8, 3,7-dihydroxy-2,4,6-trimethoxyphenanthrene]: in data set [6], the viability at 24 h, 5 µM amounted to 106.3 ± 0.36%; the viability at 24 h, 10 µM came to 100 ± 6.16%; the viability at 24 h, 20 µM is 108.2 ± 0.53%; the viability at 24 h, 40 µM amounted to 113 ± 1.57%. Moreover, the viability at 24 h, 80 µM in data set [6] is 94.4 ± 21.2%.
As for `COc1cc(C(=O)O)ccc1O` [Compound 11, vanillic acid], in data set [6], the viability at 24 h, 5 µM stood at 102.9 ± 0.86%; the viability at 24 h, 10 µM stood at 99.7 ± 1.55%; the viability at 24 h, 20 µM came to 98.77 ± 0.86%; the viability at 24 h, 40 µM came to 94.8 ± 2.82%. Besides, the viability at 24 h, 80 µM in data set [6] turned out to be 86.4 ± 4.09%.
As for `COc1cc(O)cc2c1-c1c(O)cccc1CC2` [Compound 7, hircinol], in data set [6], the viability at 24 h, 5 µM was determined as 105 ± 4.37%; the viability at 24 h, 10 µM turned out to be 108 ± 3.16%; the viability at 24 h, 20 µM was found to be 112 ± 2.51%; the viability at 24 h, 40 µM worked out at 111 ± 1.88%. Moreover, the viability at 24 h, 80 µM in data set [6] is 104 ± 9.12%.
Turning to `O=C(O)c1ccc(O)cc1` [Compound 10, p-hydroxybenzoic acid], in data set [6], the viability at 24 h, 5 µM amounted to 101 ± 2.85%; the viability at 24 h, 10 µM came out at 96.6 ± 1.58%; the viability at 24 h, 20 µM was determined as 104 ± 7.79%; the viability at 24 h, 40 µM is 95.8 ± 4.1%. Also, the viability at 24 h, 80 µM in data set [6] worked out at 85.1 ± 9.87%.
On to `COc1ccc2c(c1O)CCc1cc(O)cc(OC)c1-2` [Compound 4, 9,10-dihydro-2,5-dimethoxy-1,7-phenanthrenediol], for which, in data set [6], the viability at 24 h, 5 µM was 102 ± 3.53%; the viability at 24 h, 10 µM was 99.3 ± 5.77%; the viability at 24 h, 20 µM was found to be 101 ± 2.3%; the viability at 24 h, 40 µM was 95.3 ± 3.88%. Besides, the viability at 24 h, 80 µM in data set [6] was found to be 49.1 ± 24.6%.
On to `COc1cc2ccc3cccc(O)c3c2c(OC)c1O` [Compound 9, bulbophyllanthrin], for which, in data set [6], the viability at 24 h, 5 µM is 102 ± 2.99%; the viability at 24 h, 10 µM is 101 ± 4.09%; the viability at 24 h, 20 µM was found to be 105 ± 3.47%; the viability at 24 h, 40 µM was found to be 105 ± 5.59%. Also, in data set [6], the viability at 24 h, 80 µM is 112 ± 5.8%.
Turning to `COc1cc(O)c(Cc2ccc(O)cc2)c2c1-c1ccc(O)cc1CC2` [Compound 14, 1-(4-hydroxylbenzyl)-4-methoxy 9,10-dihydrophenanthrene 2,7-diol], the “Effect on release of MCP-1” value in data set [1] was “significantly reduced”. The “Effect on release of IL-6” value in data set [3] is “significantly reduced”. In addition, in data set [6], the viability at 24 h, 5 µM was found to be 108 ± 3.2%; the viability at 24 h, 10 µM was 97.9 ± 8.91%; the viability at 24 h, 20 µM amounted to 91.9 ± 1.47%; the viability at 24 h, 40 µM came to 65.9 ± 4.08%. Moreover, in data set [6], the viability at 24 h, 80 µM worked out at 26.7 ± 14.7%. For the same molecule, the “Effect on release of TNF-α” value in data set [5] is “significantly reduced”.
As for `COc1cc(/C=C/C(=O)NCCc2ccc(O)cc2)ccc1O` [Compound 17, N-trans-feruloyl tyramine], in data set [6], the viability at 24 h, 5 µM was determined as 107 ± 6.44%; the viability at 24 h, 10 µM is 97.3 ± 7.01%; the viability at 24 h, 20 µM came out at 101 ± 8.73%; the viability at 24 h, 40 µM was 101 ± 5.33%. In data set [6], the viability at 24 h, 80 µM came to 84.9 ± 5.53%.
Consider `O=Cc1ccc(O)cc1` [Compound 5, p-hydroxybenzaldehyde], for which, in data set [6], the viability at 24 h, 5 µM worked out at 105 ± 1.81%; the viability at 24 h, 10 µM was found to be 104 ± 7.68%; the viability at 24 h, 20 µM was 101 ± 7.37%; the viability at 24 h, 40 µM was found to be 101 ± 14.9%. The viability at 24 h, 80 µM in data set [6] was 94.5 ± 21.6%.
As for `COC1=CC(=O)c2ccc3cc(OC)c(OC)c(OC)c3c2C1=O` [Compound 3, 3,5,6,7-tetramethoxy-1,4-phenanthrenequinone], the “Effect on release of MCP-1” value in data set [1] is given as “significantly reduced”. For the same molecule, the “Effect on LPS-induced NF-κB (p65) phosphorylation (P-p65-NF-κB/p65-NF-κB ratio)” value in data set [7] is reported as “significantly suppressed”. In data set [3], the “Effect on release of IL-6” value is listed as “significantly reduced”. In addition, in data set [6], the viability at 24 h, 5 µM came out at 99.9 ± 1.96%; the viability at 24 h, 10 µM came out at 95.6 ± 7.44%; the viability at 24 h, 20 µM worked out at 94.9 ± 3.76%; the viability at 24 h, 40 µM turned out to be 88.8 ± 6.76%. Besides, in data set [6], the viability at 24 h, 80 µM worked out at 55.1 ± 26.4%. Further, in data set [5], the “Effect on release of TNF-α” value is on record as “significantly reduced”.
On to `COC1=CC(=O)c2c(ccc3cc(OC)c(OC)c(OC)c23)C1=O` [Compound 1, 2,5,6,7-tetramethoxy-1,4-phenanthrenequinone], for which, in data set [1], the “Effect on release of MCP-1” value is recorded as “significantly reduced”. Besides, the “Effect on release of IL-6” value in data set [3] is given as “significantly reduced”. Besides, in data set [6], the viability at 24 h, 5 µM was determined as 101 ± 3.33%; the viability at 24 h, 10 µM was found to be 101.5 ± 0.67%; the viability at 24 h, 20 µM was determined as 105 ± 7.09%; the viability at 24 h, 40 µM was 102 ± 8.6%. In data set [6], the viability at 24 h, 80 µM turned out to be 73.7 ± 18.5%. For the same molecule, in data set [5], the “Effect on release of TNF-α” value is recorded as “significantly reduced”.

(Values after paper PMC11375963 (RSC Advances, 2024).)
